Results on 16 molecules are retold here after ChEMBL document CHEMBL4049458, “Structure-Based Optimization of Thiophene[3,2-d]pyrimidine Derivatives as Potent HIV-1 Non-nucleoside Reverse Transcriptase Inhibitors with Improved Potency against Resistance-Associated Variants” (J Med Chem, 2017).

The nature of series [1]: Fold resistance, ratio of EC50 for reverse transcriptase E138K mutant in human MT4 cells infected HIV1 3B to EC50 for wild type HIV1 3B harboring reverse transcriptase infected in human MT4 cells. In kind it is functional. The procedure, abridged:
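MT-4 cells at 6 × 10^5 cells/mL were infected with WT HIV-1 IIIB or RT-mutant strains at 100−300 CCID50, with 5-fold serial compound dilutions in triplicate wells. After 5 days, viability was read by MTT reduction at 540 and 690 nm, using the median OD of three wells. […] Fold resistance is mutant EC50 divided by WT EC50.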

Series [2] in a line: Selectivity index, ratio of CC50 for human MT4 cells to EC50 for reverse transcriptase Y188L mutant in human MT4 cells infected HIV1 3B. To be noted: MT4 cells.
The nature of series [3]: Selectivity index, ratio of CC50 for human MT4 cells to EC50 for wild type HIV1 3B harboring reverse transcriptase infected in human MT4 cells. To be noted: MT4 cells.
Series [4] is described as follows: Selectivity index, ratio of CC50 for human MT4 cells to EC50 for HIV1 RES056 reverse transcriptase K103N/Y181C double mutant infected in human MT4 cells. To be noted: MT4 cells.
A short description of series [5]: Selectivity index, ratio of CC50 for human MT4 cells to EC50 for reverse transcriptase Y181C mutant in human MT4 cells infected HIV1 3B. To be noted: MT4 cells.
The nature of series [6]: Selectivity index, ratio of CC50 for human MT4 cells to EC50 for reverse transcriptase F227L/V106A double mutant in human MT4 cells infected HIV1 3B. To be noted: MT4 cells.
Series [7] has as its system Human immunodeficiency virus 2. The series is described as follows: Antiviral activity against HIV2 ROD harboring reverse transcriptase infected in human MT4 cells assessed as protection against virus induced cytotoxicity after 5 days by MTT assay. Format: functional, cell-based. To be noted: Human immunodeficiency virus 2, ISOLATE ROD, MT4, 120 h.
A short description of series [8]: Selectivity index, ratio of CC50 for human MT4 cells to EC50 for reverse transcriptase E138K mutant in human MT4 cells infected HIV1 3B. To be noted: MT4 cells.
A short description of series [9]: Selectivity index, ratio of CC50 for human MT4 cells to EC50 for reverse transcriptase K103N mutant in human MT4 cells infected HIV1 3B. To be noted: MT4 cells.
Series [10] is described as follows: Cytotoxicity against human MT4 cells assessed as cell viability after 5 days by MTT assay. In kind it is cell-based. Background: Tetrazolium assays rely on reduction of a dye to a coloured formazan, in cell work by metabolically active cells.
Series [11] concerns Human immunodeficiency virus 1. The series is described as follows: Antiviral activity against wild type HIV1 3B harboring reverse transcriptase infected in human MT4 cells assessed as protection against virus induced cytotoxicity after 5 days by MTT assay. Format: functional, cell-based. To be noted: Human immunodeficiency virus 1, 3B, MT4, 120 h.
Series [12] can be described thus: Selectivity index, ratio of CC50 for human MT4 cells to EC50 for reverse transcriptase L100I mutant in human MT4 cells infected HIV1 3B. To be noted: MT4 cells.
A short description of series [13]: Inhibition of recombinant wild type HIV1 3B reverse transcriptase infected in human MT4 cells assessed as decrease in biotin-dUTP incorporation after 1 hr. Format: cell-based. To be noted: Human immunodeficiency virus 1, 3B, MT4, 1 h. The method, boiled down:
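Recombinant HIV-1 RT assayed with a kit ELISA. Enzyme, reconstituted template and nucleotides (DIG-dUTP, biotin-dUTP, dTTP) were incubated in incubation buffer with or without inhibitor for 1 h at 37 °C. Product was captured on streptavidin plates for 1 h at 37 °C, then anti-DIG-POD was added for 1 h at 37 °C, followed by ABTS. Read at OD405.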

A value given as a limit tells only on which side of the number the result lay.

The term EC50 denotes the midpoint of the concentration-response curve. Usually CC50 stands for the concentration giving 50% cytotoxicity. For `Cc1cc(C#N)cc(C)c1Oc1nc(NC2CCC(NCc3ccc(S(C)(=O)=O)cc3)CC2)nc2ccsc12` (stereo not drawn), the “Ratio EC50” value in [1] is given as 2.4. The selectivity ratio in [2] is ≤ 1; in series [3], 1320; in series [4], < 1; in series [5] it was < 1; in [6], < 1; in [8], 556. The selectivity ratio was 212 in series [9] and ≤ 1 in [12]. In addition, the results for the EC50 in series [7] and in [11] were > 75.2 µM and 0.0573 µM, respectively. Moreover, the CC50 at 120 h in [10] amounted to 75.2 µM.
Broadly, the IC50 is the concentration needed to halve the response being measured. As to `Cc1cc(C#N)cc(C)c1Oc1nc(NC2CCC(NCc3ccc(S(N)(=O)=O)cc3)CC2)nc2ccsc12` (stereo not drawn), the CC50 at 120 h in [10] was found to be 3.69 µM. Further, in [11], the EC50 turned out to be 0.0422 µM. Also, in series [13], the IC50 was determined as 4.02 µM.
In the same order, the values of `Cc1cc(/C=C/C#N)cc(C)c1Oc1nc(NC2CCN(Cc3ccc(S(C)(=O)=O)cc3)CC2)nc2ccsc12` are 1.8 µM, 0.00232 µM and 0.89 µM.
Regarding `Cc1cc(C#N)cc(C)c1Oc1nc(NC2CCC(NCc3ccc(F)cc3)CC2)nc2ccsc12` (stereo not drawn), the selectivity ratio was < 1 in series [2]; 5 in [3]; < 1 in series [4]; < 1 in series [5]; < 1 in [6]; ≤ 2 in [8]. The selectivity ratio in series [9] and in [12] was 3 in each case. The EC50 in series [7] was > 2.76 µM; in [11], 0.553 µM. Moreover, the CC50 at 120 h in series [10] stood at 2.76 µM.
`CCOC(=O)c1ccc(CN2CCC(Nc3nc(Oc4c(C)cc(/C=C/C#N)cc4C)c4sccc4n3)CC2)cc1`: the selectivity ratio in series [2] is ≥ 22; in series [3], ≥ 247; in [4], ≥ 22; in series [5], ≥ 110; in series [6], ≥ 42; in series [8], ≥ 96. The values for the selectivity ratio in [9] and in [12] were ≥ 273 and ≥ 134, respectively. Moreover, the EC50 in series [7] was > 3.61 µM; in [11], 0.0146 µM. Besides, the CC50 at 120 h in series [10] was ≥ 3.61 µM.
As for `Cc1cc(/C=C/C#N)cc(C)c1Oc1nc(NC2CCN(Cc3cccc(C#N)c3)CC2)nc2ccsc12`, the selectivity ratio came to 55 in series [2]; 639 in [3]; 24 in [4]; 105 in [5]; 107 in [6]; 101 in series [8]. The values for the selectivity ratio in series [9] and in series [12] were 470 and 352, respectively. Also, the figures for the EC50 in series [7] and in series [11] were > 2.83 µM and 0.00443 µM, respectively. In [10], the CC50 at 120 h is 2.82 µM.
Take `Cc1cc(/C=C/C#N)cc(C)c1Oc1nc(NC2CCN(Cc3cccc(Cl)c3)CC2)nc2ccsc12`: the selectivity ratio in [2] turned out to be 29; in series [3] it was 188; in series [4], 33; in [5], 69; in series [6] it was 72; in series [8], 37. For the same molecule, the values for the selectivity ratio in series [9] and in series [12] were 164 and 163, respectively. The figures for the EC50 in [7] and in series [11] were > 4.88 µM and 0.0259 µM, respectively. Moreover, the CC50 at 120 h in series [10] came to 4.88 µM.
Take `Cc1cc(/C=C/C#N)cc(C)c1Oc1nc(NC2CCN(Cc3ccccn3)CC2)nc2ccsc12`: the selectivity ratio in series [2] stood at 92; in [3], 1150; in series [4] it was 32; in series [5], 418; in series [6], 144; in series [8], 517. Besides, the values for the selectivity ratio in series [9] and in series [12] were 724 and 210, respectively. The EC50 in series [7] is > 3.85 µM; in [11], 0.00336 µM. For the same molecule, in series [10], the CC50 at 120 h came to 3.85 µM.
As for `Cc1cc(C#N)cc(C)c1Oc1nc(NC2CCN(Cc3ccc(S(N)(=O)=O)cc3)CC2)nc2sccc12`, the selectivity ratio in [2] was determined as 3170; in [3] it was 12300; in series [4], 625; in series [5], 3160; in series [6] it was 2730; in [8], 3180. Moreover, the selectivity ratio in series [9] stood at 7370; in series [12], 5440. Also, the EC50 is > 24.1 µM in [7] and 0.00197 µM in series [11]. Besides, the CC50 at 120 h in series [10] came out at 24.1 µM. The IC50 in series [13] turned out to be 0.42 µM.
Consider `Cc1cc(/C=C/C#N)cc(C)c1Oc1nc(NC2CCN(Cc3ccccc3C#N)CC2)nc2ccsc12`, for which the selectivity ratio in series [2] was 18; in [3] it was 236; in [4], 7; in series [5] it was 66; in series [6], 60; in series [8], 53. Also, the selectivity ratio in [9] was 130; in series [12], 151. In addition, the EC50 in series [7] is > 2.28 µM; in series [11], 0.00966 µM. In addition, the half-maximal cytotoxic concentration (CC50) at 120 h in [10] worked out at 2.28 µM.
As to `Cc1cc(C#N)cc(C)c1Oc1nc(NC2CCC(NCc3ccc(Br)cc3)CC2)nc2ccsc12` (stereo not drawn), the selectivity ratio in series [2] was < 1; in [3], 10; in series [4] it was < 1; in series [5], < 1; in series [6], < 1; in series [8] it was 4. Also, the selectivity ratio is ≤ 5 in series [9] and ≤ 2 in series [12]. Also, the EC50 was > 3.45 µM in series [7] and 0.339 µM in series [11]. The CC50 at 120 h in series [10] was 3.45 µM.
On to `Cc1cc(C#N)cc(C)c1Oc1nc(NC2CCN(Cc3ccc(C(N)=O)cc3)CC2)nc2sccc12`, for which the selectivity ratio in [2] is < 1; in series [3], 32; in series [4], 3; in [5], 20; in series [6], < 1; in series [8] it was 6. The selectivity ratio came out at 11 in series [9] and 9 in series [12]. Moreover, the results for the EC50 in series [7] and in series [11] were > 4.93 µM and 0.152 µM, respectively. Moreover, the CC50 at 120 h in [10] turned out to be 4.93 µM.
Consider `Cc1cc(/C=C/C#N)cc(C)c1Oc1nc(NC2CCN(Cc3ccc([N+](=O)[O-])cc3)CC2)nc2ccsc12`, for which the selectivity ratio in series [2] was 30; in series [3], 456; in series [4], 32; in series [5], 115; in series [6], 33; in series [8], 86. The selectivity ratio in series [9] came to 365; in series [12] it was 134. Also, the EC50 was > 3.52 µM in series [7] and 0.00773 µM in [11]. In series [10], the CC50 at 120 h amounted to 3.52 µM.
Regarding `Cc1cc(C#N)cc(C)c1Oc1nc(NC2CCC(NCc3cccc(C(F)(F)F)c3)CC2)nc2ccsc12` (stereo not drawn), the selectivity ratio was < 1 in series [2]; 4 in [3]; < 1 in series [4]; < 1 in series [5]; < 1 in series [6]; < 1 in [8]. Further, the selectivity ratio in series [9] and in series [12] was < 1 each time. Besides, the values for the EC50 in series [7] and in [11] were > 0.707 µM and 0.174 µM, respectively. In series [10], the cytotoxic concentration (CC50) at 120 h turned out to be 0.707 µM.
`Cc1cc(/C=C/C#N)cc(C)c1Oc1nc(NC2CCN(Cc3ccc(Br)cc3)CC2)nc2ccsc12`: the selectivity ratio is 24 in series [2]; 240 in series [3]; 44 in series [4]; 53 in series [5]; 42 in series [6]; 44 in series [8]. Also, the results for the selectivity ratio in series [9] and in series [12] were 227 and 117, respectively. For the same molecule, the EC50 in series [7] is > 6.79 µM; in [11] it was 0.0283 µM. Moreover, the CC50 at 120 h in series [10] was 6.79 µM.
Turning to `Cc1cc(C#N)cc(C)c1Oc1nc(NC2CCC(NCc3ccc([N+](=O)[O-])cc3)CC2)nc2ccsc12` (stereo not drawn), the “Ratio EC50” value in series [1] is recorded as 1.6. Also, the selectivity ratio in series [2] is 5; in series [3], 544; in series [4], < 1; in series [5], ≤ 2; in [6], 84; in series [8], 344. Besides, the selectivity ratio in series [9] amounted to 79; in series [12], 35. In addition, the EC50 in [7] was > 54.4 µM; in [11], 0.1 µM. Besides, the CC50 at 120 h in series [10] worked out at 54.4 µM.
